esBAF inh – Bmi1 luciferase reporter increase in mESCs, primary screen, esBAF inhibitor project, mouse ES cells, Bmi1 luciferase knock-in, single point; 24 h; 100% = twice the neutral-well signal; AID 602393, 2012; 350,000 tested, 2% active; reporter increase, % at 12.5 µM; in the data active = activation above about 40%;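 also: a rise in the Bmi1 reporter signal indicates esBAF inhibition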
Cneo AK release – Cryptococcus neoformans cell lysis inducers, primary screen, AK release luminescence, single concentration. C. neoformans lysis, adenylate kinase release luminescence, 4 h; normalised: neutral wells 0, clomiphene wells 100. lysis activity, % at 15 µM. 360,000 tested, 0.2% active;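 active = mean lysis activity across replicates of at least 80%, whatever share of replicates individually reach that level; inactive = mean lysis activity below 80%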
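Assay system: C. neoformans cells. Amount: yeast cell density of 5 × 10^6 cells/mL. Technique: AK luminescence. Buffer or medium: YPD. Times: static 4 h at 37 °C with compound, 1 h detection. Dosing: single-point compound dose. Read-out: lysis from increased AK signal.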
HIV Env fusion – inhibitors of HIV-1 Env-driven cell-cell fusion, primary screen, HeLa-JRFL effector, CEM21 target cells, luciferase; 360,000 tested, 1.1% active; inhibition, % at 12.3 µM; AID 651610, 2012;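 active = mean replicate inhibition score of at least 50 and every replicate individually at or above 50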
Wnt act – Wnt/beta-catenin pathway activators, primary screen, cell-based, plate reader, single point; Wnt/beta-catenin reporter cell assay, activator; activation, % at 9.35 µM; 300,000 tested, 1.2% active; AID 743398, 2014; in the data active = activation above about 30%, passing the limit was not always enough
ERAP1 HTS inh – human ERAP1 aminopeptidase inhibitors, primary screen, biochemical, single point, plate reader; Endoplasmic reticulum aminopeptidase 1 (Homo sapiens), Q9NZ08; recombinant ERAP1, Leu-AMC fluorescence, 60 min; inhibition, % at 10.7 µM; 340,000 tested, 0.15% active;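 active = mean replicate inhibition of at least 30%, or all replicates individually reaching that 30% level; inactive = mean below 30% and not every replicate reaching it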
MITF act – activators of MITF-driven TRPM1 promoter reporter, primary screen, cell-based, SK-MEL-5, luciferase, single point; SK-MEL-5 TRPM1-promoter luciferase, 24 h; % of positive control, neutral wells = 0; activation, % at 12.5 µM; 300,000 tested, 0.75% active; AID 588334, 2011;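 active = mean activation of at least 80% with every replicate also reaching 80%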
A number is an active result; [ ] = remark or other dose. Only some compounds are listed: those with a hit (about 3.5% of all), similar ones and a draw of the others.

Results for N#Cc1ccccc1OCC(=O)NCCNC(=O)COc1ccccc1C#N ?
esBAF inh: inactive; Cneo AK release: inactive; HIV Env fusion: inactive; Wnt act: inactive; ERAP1 HTS inh: inactive; MITF act: inactive

How did C/C(=N/OC(=O)CC(C)C)c1cc(-c2ccc(Cl)cc2)no1 do in these assays?
HIV Env fusion: inactive; Wnt act: inactive; ERAP1 HTS inh: inactive; MITF act: 86

Results for C/C(=N\NC(=O)c1ccco1)c1ccc(NC(=O)c2ccccc2)cc1 ?
HIV Env fusion: inactive; Wnt act: inactive; ERAP1 HTS inh: inactive; MITF act: inactive

What do the screens show for `CC[C@@]1(C(=O)OC)N[C@H](CN(C)C(=O)Nc2ccc(C)cc2)[C@@H]2C(=O)N(Cc3ccccc3)C(=O)[C@@H]21`?
esBAF inh: inactive; Cneo AK release: inactive; HIV Env fusion: 66; Wnt act: inactive; ERAP1 HTS inh: inactive; MITF act: inactive

Results for C[C@@H]1CN([C@H](C)CO)S(=O)(=O)c2ccc(C3=CCCCC3)cc2O[C@@H]1CN(C)S(=O)(=O)c1ccc(F)cc1 ?
esBAF inh: inactive; Cneo AK release: inactive; HIV Env fusion: 58[16.7 µM]; ERAP1 HTS inh: inactive

What do the screens show for `CC1(C)CC(N2CCCC2)=CC(=[N+]2CCCCC2)C1`?
Cneo AK release: inactive; HIV Env fusion: inactive; Wnt act: inactive; ERAP1 HTS inh: inactive; MITF act: inactive

How did Cc1ccc(S(=O)(=O)N(C)C[C@H]2Oc3ccc(NS(=O)(=O)c4ccc(F)cc4)cc3CC(=O)N([C@H](C)CO)C[C@@H]2C)cc1 do in these assays?
esBAF inh: inactive; Cneo AK release: inactive; HIV Env fusion: inactive; ERAP1 HTS inh: inactive

What do the screens show for `CO[C@H]1CN(C)C(=O)c2ccc(NS(=O)(=O)CC(F)(F)F)cc2OC[C@H](C)N(C)C[C@@H]1C`?
ERAP1 HTS inh: inactive

Results for C[C@H](NC(=O)C[C@@H]1CC[C@@H]2[C@H](COC[C@@H](O)CN2C(=O)Nc2cccc(F)c2)O1)c1ccccc1 ?
esBAF inh: inactive; Cneo AK release: 90; ERAP1 HTS inh: inactive

What do the screens show for `Cc1cc(C)nc(Nc2n[nH]c(COc3ccc(Cl)cc3)n2)n1`?
esBAF inh: inactive; Cneo AK release: inactive; HIV Env fusion: inactive

Results for c1ccc2cc(C3OCC4(CCCC4)CO3)ccc2c1 ?
esBAF inh: 71.2; Cneo AK release: inactive; HIV Env fusion: inactive; Wnt act: inactive; ERAP1 HTS inh: inactive

What do the screens show for `Nc1c(C(=O)N2CCCC2)sc2nc(-c3ccccc3)ccc12`?
esBAF inh: 69.0; HIV Env fusion: inactive; Wnt act: 49.1; ERAP1 HTS inh: inactive; MITF act: 103.1

Results for COc1ccc(-c2noc(N3CCCC(C(=O)Nc4ccc(C(C)=O)cc4)C3)n2)cc1 (stereo unspecified) ?
esBAF inh: 48; Cneo AK release: inactive; HIV Env fusion: inactive; Wnt act: inactive; ERAP1 HTS inh: inactive; MITF act: inactive

How did Cc1ccc(CSc2ccc(-c3cccs3)nn2)cc1 do in these assays?
HIV Env fusion: inactive; MITF act: 109

How did COc1ccc([C@@H]2CC(=O)c3c(O)cc(O)cc3O2)cc1O do in these assays?
esBAF inh: 54; Cneo AK release: inactive; HIV Env fusion: inactive; Wnt act: 40; ERAP1 HTS inh: inactive; MITF act: inactive

How did CC1CCN(S(=O)(=O)c2ccc3c(c2)C(=NO)c2cc(S(=O)(=O)N4CCC(C)CC4)ccc2-3)CC1 do in these assays?
esBAF inh: inactive; Cneo AK release: inactive; MITF act: inactive

How did Cc1ccnc(NC(=O)C2COc3ccccc3O2)c1 (stereo unspecified) do in these assays?
HIV Env fusion: inactive; Wnt act: 58; ERAP1 HTS inh: inactive; MITF act: 88

How did CC(C)NC(=O)N(C)C[C@@H]1Oc2ccc(NC(=O)CCC(F)(F)F)cc2C(=O)N([C@@H](C)CO)C[C@H]1C do in these assays?
esBAF inh: inactive; Cneo AK release: inactive; ERAP1 HTS inh: inactive

What do the screens show for `C[C@H](CO)N1C[C@H](C)[C@@H](CN(C)Cc2ccc(Oc3ccccc3)cc2)Oc2ccc(NC(=O)Nc3ccc(C(F)(F)F)cc3)cc2CC1=O`?
esBAF inh: inactive; Cneo AK release: inactive; HIV Env fusion: inactive
